Reference: ChEMBL document CHEMBL3244100, “Effect of sparsomycin analogues on the puromycin-peptidyl transferase reaction on ribosomes” (J Med Chem, 1978)
The source made the active and inactive calls. The calls are words filed in the database; no cut-off is given here.

Key:
Bacterial 70S ribosome [1] = test: Competitive inhibition of peptidyl transferase activity of Escherichia coli ribosome using Ac[14C]-L-Phe-tRNA/puromycin as donor/acceptor substrate assessed as acetyl[14C]phenylalanylpuromycin formation by double reciprocal plot analysis
Procedure, shortened: (§1)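 E. coli washed ribosomes (2.78 A260 units) charged with 20.8 pmol Ac[14C]Phe-tRNA in 100 mM Tris-Cl pH 7.5, 100 mM NH4Cl, 15 mM Mg(OAc)2, 0.65 mM DTT, 1.2 mM GTP, FWR, poly(U), 8 min at 28 °C. Mixture then added to puromycin with or without inhibitor, 28 °C. Product measured radiometrically. Ki from double reciprocal plots; highest concentration tested 2 × 10^-4 M.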

[2] = molecular target: T1, Bacterial 70S ribosome (Bacteria) (UniProt P0A7V0+P60723+P0AG67+P0A7R5+P0A7R9+P0A7S3+P0A7S9+P0AG59+P0ADZ4+P0A7T3+P0AG63+P0A7T7+P0A7U3+P0A7U7+P68679+P0A7V3+P0A7V8+P0A7W1+P02358+P02359+P0A7W7+P0A7X3+P0A7J3+P0A7J7+P0AA10+P0ADY3+P02413+P0ADY7+P0AG44+P0C018+P0A7K6+P0A7L0+P0A7L3+P0AG48+P61175+P0ADZ0+P60624+P68919+P0A7L8+P0A7M2+P0A7M6+P60422+P0AG51+P0A7N1+P0A7M9+P0A7N4+P0A7N9+P0A7P5+P0A7Q1+Q2EEQ2+P0A7Q6+P60438+P62399+P0AG55+P0A7K2); test: Competitive inhibition of peptidyl transferase activity of Escherichia coli ribosome using Ac[14C]-L-Phe-tRNA/puromycin as donor/acceptor substrate assessed as acetyl[14C]phenylalanylpuromycin formation at 2 x 10^-4 M by double reciprocal plot analysis; procedure, shortened: as §1
[3] = molecular target: T1, Bacterial 70S ribosome (Bacteria); test: Competitive inhibition of peptidyl transferase activity of Escherichia coli ribosome using Ac[14C]-L-Phe-tRNA/puromycin as donor/acceptor substrate assessed as acetyl[14C]phenylalanylpuromycin formation incubated with donor substrate/enzyme prior to puromycin addition
Procedure, shortened: (§2)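 Ribosomes charged with Ac[14C]-L-Phe-tRNA as in the binding step (poly(U), GTP, FWR, Mg2+, 8 min, 28 °C). The charged mixture was preincubated with 10^-6 M inhibitor for 15 min at 28 °C before adding 10^-4 M puromycin. Ac[14C]Phe-puromycin formation was followed over time at 28 °C.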

Bacterial 70S ribosome [4] = test: Competitive inhibition of peptidyl transferase activity of Escherichia coli ribosome using Ac[14C]-L-Phe-tRNA/puromycin as donor/acceptor substrate assessed as acetyl[14C]phenylalanylpuromycin formation by Dixon plot analysis
[5] = molecular target: T1, Bacterial 70S ribosome (Bacteria); test: Competitive inhibition of peptidyl transferase activity of Escherichia coli ribosome using Ac[14C]-L-Phe-tRNA/puromycin as donor/acceptor substrate assessed as acetyl[14C]phenylalanylpuromycin formation at 10^-6 M preincubated for 15 mins prior to puromycin addition; procedure, shortened: as §2

SMILES | Ki (Bacterial 70S ribosome [1]) [nM] | other results
CCCSC[C@H](CO)NC(=O)/C=C/c1c(C)[nH]c(=O)[nH]c1=O | 1100 | –
CCCSC[C@@H](CO)NC(=O)/C=C/c1c(C)[nH]c(=O)[nH]c1=O | – | inhibition [2]: inactive
CSCSCC(CO)NC(=O)/C=C/c1c(C)nc(O)nc1O (racemic) | 1090 | inhibition [3]: Active
CCCSCC(CO)NC(=O)/C=C/c1c(C)[nH]c(=O)[nH]c1=O (racemic) | 2000 | Ki (Bacterial 70S ribosome [4]): 2000 nM
Cc1[nH]c(=O)[nH]c(=O)c1/C=C/C(=O)NC(CO)CSCc1ccccc1 (racemic) | 1210 | –
CCCCCC(CO)NC(=O)/C=C/c1c(C)[nH]c(=O)[nH]c1=O (racemic) | 2300 | –
Cc1[nH]c(=O)[nH]c(=O)c1/C=C/C(=O)NC(C)CO (racemic) | – | inhibition [2]: inactive
CSC[S@@+]([O-])CC(CO)NC(=O)/C=C/c1c(C)[nH]c(=O)[nH]c1=O (stereo partly specified) [SPARSOMYCIN] | 500 | inhibition [5]: Active
